Source: ChEMBL document CHEMBL4414545, “Beta-Glucuronidase Catalyzes Deconjugation and Activation of Curcumin-Glucuronide in Bone” (J Nat Prod, 2019)

Columns and labels:
[1] = Ratio of AUC (0 to infinity) in C57BL/6J mouse serum to AUC (0 to infinity) in C57BL/6J mouse bone marrow at 500 mg/kg administered via oral gavage; assay type: ADME, organism-based; settings: in vivo
[2] = Drug concentration in C3H/HeJ mouse exhibiting decrease in GUSB activity assessed as level of aglycone curcumin in bone marrow at 500 mg/kg administered via oral gavage measured after 30 mins by LC-MS analysis; assay type: ADME, organism-based; settings: in vivo, 0.5 h, read-out: Ct
Procedure, shortened: (§1)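 Oral gavage of curcumin, 500 mg/kg in DMSO, to C57BL/6J or C3H/HeJ mice, n=3–4/group. Serum and marrow were taken 30 min post-dose. Marrow pellets from leg centrifugation were resuspended in 50 mM sodium acetate pH 5 and kept 2 h on ice; supernatants were used. Aglycone curcumin and curcumin-glucuronide were quantified by LC/MS, with marrow values adjusted to pellet volume.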

[3] = Drug concentration in mps/mps mutant mouse assessed as level of aglycone curcumin in serum at 100 mg/kg, ip measured after 20 mins by LC-MS analysis; assay type: ADME, organism-based; settings: in vivo, read-out: Ct
Procedure, shortened: (§2)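 Curcumin at 100 mg/kg in DMSO was given ip to 15-week C57BL/6J, C3H/HeJ or mps/mps (GUSB-null) mice, n=3–4/group. Serum and marrow were harvested 20 min later. Marrow was resuspended in 50 mM sodium acetate pH 5 for 2 h on ice. Aglycone and glucuronidated curcumin were measured by LC/MS, with marrow values corrected to the original pellet volume.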

[4] = AUC (0 to 48 hrs) in C57BL/6J mouse bone marrow at 500 mg/kg administered via oral gavage measured after 30 mins by LC-MS analysis; assay type: ADME, organism-based; set-up: time < 48 hr, dose 500 mg/kg, route oral
Procedure, shortened: (§3)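 Female 4-week C57BL/6J mice given a single oral gavage of curcumin, 500 mg/kg in DMSO. Serum and bone marrow were collected under isoflurane at the indicated times up to 48 h, n=4/group. Total curcumin (aglycone plus glucuronide) was measured by LC/MS with d6-curcumin standards. PK parameters came from noncompartmental analysis after extravascular dosing.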

[5] = Prodrug conversion in C57BL/6J mouse serum assessed as effect on aglycone curcumin level at 500 mg/kg administered via oral gavage incubated for 30 mins followed by resuspension in sodium acetate buffer at pH 5 measured after 2 hrs in presence of saccharolactone by LC-MS analysis; assay type: ADME, organism-based; settings: in vivo, pH 5, 500 mg/kg
[6] = Drug metabolism in C57BL/6J mouse assessed as level of curcumin-glucuronide in bone marrow at 500 mg/kg administered via oral gavage measured after 30 mins by LC-MS analysis; assay type: ADME, organism-based; settings: in vivo, 0.5 h, read-out: Ct; procedure, shortened: as §1
[7] = AUC (0 to infinity) in C57BL/6J mouse bone marrow at 500 mg/kg administered via oral gavage measured after 30 mins by LC-MS analysis; assay type: ADME, organism-based; set-up: dose 500 mg/kg, route oral, time infinity; procedure, shortened: as §3
[8] = Drug metabolism in mps/mps mutant mouse assessed as level of curcumin-glucuronide in serum at 100 mg/kg, ip measured after 20 mins by LC-MS analysis; assay type: ADME, organism-based; settings: in vivo, read-out: Ct; procedure, shortened: as §2
[9] = Drug concentration in C57BL/6J mouse assessed as level of aglycone curcumin in bone marrow at 500 mg/kg administered via oral gavage measured after 30 mins by LC-MS analysis; assay type: ADME, organism-based; settings: in vivo, 0.5 h, read-out: Ct; procedure, shortened: as §1
[10] = Drug metabolism in C3H/HeJ mouse exhibiting decrease in GUSB activity assessed as level of curcumin-glucuronide in bone marrow at 500 mg/kg administered via oral gavage measured after 30 mins by LC-MS analysis; assay type: ADME, organism-based; settings: read-out: Ct, in vivo, 0.5 h; procedure, shortened: as §1
[11] = Drug metabolism in C3H/HeJ mouse exhibiting decrease in GUSB activity assessed as level of curcumin-glucuronide in serum at 500 mg/kg administered via oral gavage measured after 30 mins by LC-MS analysis; assay type: ADME, organism-based; settings: in vivo, 0.5 h, read-out: Ct; procedure, shortened: as §1
[12] = Cmax in C57BL/6J mouse bone marrow at 500 mg/kg administered via oral gavage measured after 30 mins by LC-MS analysis; assay type: ADME, organism-based; set-up: dose 500 mg/kg, route oral; procedure, shortened: as §3
[13] = Drug metabolism in C57BL/6J mouse assessed as level of curcumin-glucuronide in serum at 500 mg/kg administered via oral gavage measured after 30 mins by LC-MS analysis; assay type: ADME, organism-based; settings: in vivo, 0.5 h, read-out: Ct; procedure, shortened: as §1
[14] = Tmax in C57BL/6J mouse serum at 500 mg/kg administered via oral gavage measured after 30 mins by LC-MS analysis; assay type: ADME, organism-based; procedure, shortened: as §3
[15] = Drug concentration in C57BL/6J mouse assessed as level of aglycone curcumin in serum at 500 mg/kg administered via oral gavage measured after 30 mins by LC-MS analysis; assay type: ADME, organism-based; settings: in vivo, 0.5 h, read-out: Ct; procedure, shortened: as §1
[16] = Drug concentration in C3H/HeJ mouse exhibiting decrease in GUSB activity assessed as level of aglycone curcumin in bone marrow at 100 mg/kg, ip measured after 20 mins by LC-MS analysis; assay type: ADME, organism-based; settings: in vivo, read-out: Ct; procedure, shortened: as §2
[17] = Ratio of drug concentration in C57BL/6J mouse bone marrow to drug concentration in C57BL/6J mouse serum; assay type: ADME
[18] = Half-life in C57BL/6J mouse bone marrow at 500 mg/kg administered via oral gavage measured after 30 mins by LC-MS analysis; assay type: ADME, organism-based; settings: in vivo, 0.5 h; procedure, shortened: as §3
[19] = Cmax in C57BL/6J mouse serum at 500 mg/kg administered via oral gavage measured after 30 mins by LC-MS analysis; assay type: ADME, organism-based; set-up: dose 500 mg/kg, route oral; procedure, shortened: as §3
[20] = Drug concentration in C3H/HeJ mouse exhibiting decrease in GUSB activity assessed as level of curcumin-glucuronide in bone marrow at 100 mg/kg, ip measured after 20 mins by LC-MS analysis; assay type: ADME, organism-based; settings: in vivo, read-out: Ct; procedure, shortened: as §2
[21] = AUC (0 to infinity) in C57BL/6J mouse serum at 500 mg/kg administered via oral gavage measured after 30 mins by LC-MS analysis; assay type: ADME, organism-based; set-up: dose 500 mg/kg, route oral, time infinity; procedure, shortened: as §3
[22] = Half-life in C57BL/6J mouse serum at 500 mg/kg administered via oral gavage measured after 30 mins by LC-MS analysis; assay type: ADME, organism-based; settings: in vivo, 0.5 h; procedure, shortened: as §3
[23] = Drug concentration in mps/mps mutant mouse assessed as level of aglycone curcumin in bone marrow at 100 mg/kg, ip measured after 20 mins by LC-MS analysis; assay type: ADME, organism-based; settings: in vivo, read-out: Ct; procedure, shortened: as §2
[24] = Drug concentration in C3H/HeJ mouse exhibiting decrease in GUSB activity assessed as level of aglycone curcumin in serum at 100 mg/kg, ip measured after 20 mins by LC-MS analysis; assay type: ADME, organism-based; settings: in vivo, read-out: Ct; procedure, shortened: as §2
[25] = Drug metabolism in C57BL/6J mouse assessed as level of curcumin-glucuronide in serum at 100 mg/kg, ip measured after 20 mins by LC-MS analysis; assay type: ADME, organism-based; settings: in vivo, read-out: Ct; procedure, shortened: as §2
[26] = AUC (0 to 48 hrs) in C57BL/6J mouse serum at 500 mg/kg administered via oral gavage measured after 30 mins by LC-MS analysis; assay type: ADME, organism-based; set-up: time < 48 hr, dose 500 mg/kg, route oral; procedure, shortened: as §3
RAW264.7 [27] = assay: Inhibition of RANKL-induced osteoclastogenesis in murine RAW264.7 cells assessed as formation of TRAP positive multinucleated osteoclasts pretreated for 4 hrs followed by RANKL addition measured after 72 hrs; assay type: functional, cell-based; settings: Mus musculus
Procedure, shortened: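 RAW 264.7 cells, used within 10 passages, were seeded at 5×10^3/well in DMEM with 10% FBS and allowed to adhere overnight at 37°C. Cells were pretreated 4 h with aglycone curcumin or curcumin-glucuronide, then given RANKL (50 ng/mL final) for 72 h. TRAP-positive multinucleated osteoclasts were counted, n=4/group.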

[28] = Tmax in C57BL/6J mouse bone marrow at 500 mg/kg administered via oral gavage measured after 30 mins by LC-MS analysis; assay type: ADME, organism-based; procedure, shortened: as §3
[29] = Drug concentration in C57BL/6J mouse assessed as level of aglycone curcumin in serum at 100 mg/kg, ip measured after 20 mins by LC-MS analysis; assay type: ADME, organism-based; settings: in vivo, read-out: Ct; procedure, shortened: as §2
RAW264.7 [30] = assay: Cytotoxicity against murine RAW264.7 cells assessed as effect on cell viability at 3 uM; assay type: cell-based; settings: mouse, raw264.7, 3 µM
[31] = Drug metabolism in C3H/HeJ mouse exhibiting decrease in GUSB activity assessed as level of curcumin-glucuronide in serum at 100 mg/kg, ip measured after 20 mins by LC-MS analysis; assay type: ADME, organism-based; settings: in vivo, read-out: Ct; procedure, shortened: as §2
[32] = Ratio of AUC (0 to 48 hrs) in C57BL/6J mouse serum to AUC (0 to 48 hrs) in C57BL/6J mouse bone marrow at 500 mg/kg administered via oral gavage; assay type: ADME, organism-based; settings: in vivo
[33] = Drug metabolism in C57BL/6J mouse assessed as level of curcumin-glucuronide in bone marrow at 100 mg/kg, ip measured after 20 mins by LC-MS analysis; assay type: ADME, organism-based; settings: in vivo, read-out: Ct; procedure, shortened: as §2
[34] = Prodrug conversion in C57BL/6J mouse bone marrow assessed as beta-glucuronidase mediated effect on aglycone curcumin level at 500 mg/kg administered via oral gavage incubated for 30 mins followed by resuspension in sodium acetate buffer at pH 5 measured after 2 hrs in presence of saccharolactone by LC-MS analysis; assay type: ADME, organism-based; settings: in vivo, pH 5, 500 mg/kg
Procedure, shortened: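 C57BL/6J mice were gavaged with curcumin at 500 mg/kg, and marrow was harvested 30 min later. Marrow was resuspended in 50 mM sodium acetate pH 5 with or without 10 mM saccharolactone, or mice received saccharolactone 1 g/kg ip in saline 1 h before curcumin. Suspensions were kept 2 h on ice, and aglycone curcumin (% of total) was measured by LC/MS, n=3–4/group.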

[35] = Drug concentration in C57BL/6J mouse assessed as level of aglycone curcumin in bone marrow at 100 mg/kg, ip measured after 20 mins by LC-MS analysis; assay type: ADME, organism-based; settings: in vivo, read-out: Ct; procedure, shortened: as §2

Ratio [1]: 10
concentration [2]: 470 nM
concentration [3]: 22800 nM
AUC(0-t) at 48 h [4]: 48 µM·h
Drug metabolism [5]: Metabolite_Detected
concentration [6]: 360 nM
AUC(0-inf) [7]: 48.3 µM·h
concentration [8]: 151000 nM
concentration [9]: 1140 nM
concentration [10]: 1190 nM
concentration [11]: 80000 nM
Cmax [12]: 5900 nM
concentration [13]: 82700 nM
Tmax [14]: 30 min
concentration [15]: 170 nM
concentration [16]: 500 nM
Kp [17]: 3
t1/2 [18]: 468 min
Cmax [19]: 106000 nM
concentration [20]: 2700 nM
AUC(0-inf) [21]: 488 µM·h
t1/2 [22]: 264 min
concentration [23]: 400 nM
concentration [24]: 2800 nM
concentration [25]: 92700 nM
AUC(0-t) at 48 h [26]: 487 µM·h
Tmax [28]: 30 min
concentration [29]: 7200 nM
concentration [31]: 92100 nM
Ratio [32]: 10
concentration [33]: 1300 nM
Drug metabolism [34]: Metabolite_Detected
concentration [35]: 1900 nM
Structure (SMILES): COc1cc(/C=C/C(=O)CC(=O)/C=C/c2ccc(O)c(OC)c2)ccc1O [CURCUMIN]
IC50 (RAW264.7 [27]): 3000 nM
Activity (RAW264.7 [30]): Non-Toxic
